The solubility is how much of the substance goes into solution per volume. For orientation: Cmax means the peak of the concentration-time curve. The Tmax is the time at which the peak concentration occurs. Usually AUC stands for the area under the concentration-time curve, a measure of exposure. Lower therefore signals less exposure.

This note sets out measurements from ChEMBL document CHEMBL1777714, “Optimization of triazoles as novel and potent nonphlorizin SGLT2 inhibitors” (Bioorg Med Chem Lett, 2011).

Data set [1] can be described thus: Solubility of the compound in phosphate buffered saline. Type of data set: physicochemical. The method, boiled down: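 Solubility measured in PBS buffer, reported in µg/mL.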
Data set [2] can be described thus: Cmax in rat at 100 mg/kg, sc. Type of data set: ADME, organism-based. As to conditions: in vivo. Set-up: dose 100 mg/kg, route subcutaneous.
The nature of data set [3]: Tmax in rat at 100 mg/kg, sc. To be noted: in vivo. Type of data set: ADME, organism-based. Set-up: dose 100 mg/kg, route subcutaneous.
For data set [4], the system named is Rattus norvegicus. Kind of data set: AUC (0 to 24 hrs) in rat at 100 mg/kg, sc. Set-up: time < 24 hr, dose 100 mg/kg, route subcutaneous. As to conditions: in vivo. Type of data set: ADME, organism-based, Plasma.
The test system of data set [5] is Rattus norvegicus. The experiment in a line: AUC (0 to 24 hrs) in rat at 70 mg/kg, sc. Type of data set: ADME, organism-based, Plasma. The arrangement: time < 24 hr, dose 70 mg/kg, route subcutaneous. To be noted: in vivo.
The nature of data set [6]: Cmax in rat at 70 mg/kg, sc. Type of data set: ADME, organism-based. Set-up: dose 70 mg/kg, route subcutaneous. To be noted: in vivo.
Data set [7] can be described thus: Tmax in rat at 70 mg/kg, sc. Type of data set: ADME, organism-based. Set-up: dose 70 mg/kg, route subcutaneous. As to conditions: in vivo.

In brackets after ≈: the same amount, converted by molar mass.

`CCCn1c(CN2C(=O)COc3c(C)cc(C)cc32)nnc1[C@@H]1CCc2ccccc2C1`: the concentration in solution in data set [1] (solubility) was 23 µg/mL (≈ 53.4 µM).
On the same count and under the same terms, the same measure for `O=C1COc2c(Cl)cc(Cl)cc2N1Cc1nnc(CCc2ccc(Cl)cc2)n1CCC(F)(F)F`: 1.6 µg/mL (≈ 3 µM); for `CCCn1c(CN2C(=O)COc3c(C)cc(C)cc32)nnc1[C@@H]1C[C@H]1c1ccccc1`: 19 µg/mL (≈ 45.6 µM); for `CCCn1c(CN2C(=O)COc3c(C)cc(C)cc32)nnc1-c1ccc(Cl)cn1`: 1.1 µg/mL (≈ 2.67 µM).
In data set [2], `CCCn1c(CN2C(=O)COc3c(C)cc(C)cc32)nnc1-c1ccccn1` displayed a Cmax of 1050 nM. Besides, in data set [1], the solubility stood at 64 µg/mL (≈ 170 µM). For the same compound, the Tmax in data set [3] is 8 h. For the same compound, the AUC in data set [4] came out at 16.2 µM·h.
In turn, `CCCn1c(CN2C(=O)COc3c2cc(Cl)cc3[N+](=O)[O-])nnc1-c1ncccc1C` returned a solubility in data set [1] of 80 µg/mL (≈ 181 µM).
Regarding `CCCn1c(CN2C(=O)COc3c2cc(C)cc3[N+](=O)[O-])nnc1-c1ccc(Cl)cn1`, the solubility in data set [1] stood at 2 µg/mL (≈ 4.52 µM).
In data set [1], `CCCn1c(CN2C(=O)COc3c2cc(Cl)cc3[N+](=O)[O-])nnc1-c1ccc(Cl)cn1` showed a solubility of 1 µg/mL (≈ 2.16 µM).
In the case of `CCCn1c(CN2C(=O)COc3c(C)cc(C)cc32)nnc1C1Cc2ccccc2C1`, the solubility in data set [1] turned out to be 35 µg/mL (≈ 84 µM). In data set [5], the AUC stood at 61.6 µM·h. For the same compound, the Cmax in data set [6] was 3.5 µM. Besides, the Tmax in data set [7] came to 24 h.
On to `O=C1COc2c(cc(Cl)cc2[N+](=O)[O-])N1Cc1nnc(-c2ccc(Cl)cn2)n1CCC(F)(F)F`, for which the solubility in data set [1] amounted to 2.2 µg/mL (≈ 4.25 µM).
